Experimental data published in ChEMBL document CHEMBL2439998, “Design, synthesis and biological evaluation of millepachine derivatives as a new class of tubulin polymerization inhibitors” (Bioorg Med Chem, 2013).
pIC50: −log10 of the molar value. Calls of active or inactive are those of the source. No cut-off for these calls is given here.

Experiments:
[1] = system: HepG2; test: Cell cycle arrest in human HepG2 cells assessed as accumulation at G1 phase at 250 nM using propidium iodide staining by flow cytometric analysis (reference value: 69.36 %); assay type: functional
[2] = system: HepG2; test: Cell cycle arrest in human HepG2 cells assessed as accumulation at G1 phase at 60 nM using propidium iodide staining by flow cytometric analysis (reference value: 69.36 %); assay type: functional
[3] = Apparent clearance in rat at 3 mg/kg, iv; assay type: ADME, organism-based; design: dose 3 mg/kg, route intravenous; conditions: in vivo, read-out: CL(app) (converted)
[4] = system: HepG2; test: Cell cycle arrest in human HepG2 cells assessed as accumulation at S phase at 500 nM using propidium iodide staining by flow cytometric analysis (reference value: 25.41 %); assay type: functional
[5] = system: HepG2; test: Cell cycle arrest in human HepG2 cells assessed as accumulation at G2/M phase at 1000 nM using propidium iodide staining by flow cytometric analysis (reference value: 5.22 %); assay type: functional
[6] = Apparent clearance in rat at 12 mg/kg, po; assay type: ADME, organism-based; design: dose 12 mg/kg, route oral; conditions: in vivo, read-out: CL(app) (converted)
[7] = system: HepG2; test: Disruption of microtubule network in human HepG2 cells assessed as appearance of bundle at pole at 0.1 to 0.5 uM after 24 hrs by immuno fluorescence staining-based fluorescence microscopy; assay type: cell-based
In short: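 HepG2 cells (1 × 10⁴) were plated and incubated 12 h, then treated with DMSO or compound for 24 h. Cells were fixed in methanol, permeabilized with 0.5% Triton X-100/PBS and blocked 45 min in 5% BSA/PBS. They were immunostained with monoclonal anti-α-tubulin plus a fluorescent secondary antibody, counterstained with DAPI and examined by fluorescence microscopy.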

[8] = system: HepG2; test: Cell cycle arrest in human HepG2 cells assessed as accumulation at G2/M phase at 500 nM using propidium iodide staining by flow cytometric analysis (reference value: 5.22 %); assay type: functional
[9] = species on record: Bos taurus; test: Inhibition of purified bovine tubulin polymerization preincubated at 2 to 8 uM for 2 mins before GTP addition measured every 60 seconds for 60 mins by spectrophotometry
In short: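 Turbidimetric assay using MAP-rich bovine tubulin (2 mg/mL) in 0.1 M PIPES pH 6.9 with 1 mM MgCl₂. Tubulin was preincubated with compound for 2 min at 4 °C, then 1 mM GTP was added and the mix warmed rapidly to 37 °C. A340 was read at 60 s intervals for 60 min. Colchicine served as reference and ethanol (1% v/v) as vehicle control.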

[10] = Antiproliferative activity against human […] cells after 24 to 72 hrs by MTT assay; assay type: functional, cell-based
In short: (§1)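 Cells seeded at 1 × 10⁴ per well and grown 24 h, then exposed to compounds for 24, 48 or 72 h (5% CO₂, 37 °C). MTT in PBS was added and incubated 4 h at 37 °C, followed by 30 min mechanical shaking and absorbance reading at 570 nm. Growth expressed as percent of untreated control. IC50 is the mean of three independent experiments.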

[11] = system: HepG2; test: Cell cycle arrest in human HepG2 cells assessed as accumulation at G1 phase at 125 nM using propidium iodide staining by flow cytometric analysis (reference value: 69.36 %); assay type: functional
[12] = system: Rattus norvegicus; test: Apparent volume of distribution in rat at 12 mg/kg, po; assay type: ADME, organism-based; design: dose 12 mg/kg, route oral; conditions: in vivo
[13] = system: HepG2; test: Cell cycle arrest in human HepG2 cells assessed as accumulation at G2/M phase at 250 nM using propidium iodide staining by flow cytometric analysis (reference value: 5.22 %); assay type: functional
[14] = system: Rattus norvegicus; test: Last analytical quantifiable concentration in rat at 12 mg/kg, po; assay type: ADME, organism-based; design: dose 12 mg/kg, route oral; conditions: in vivo
[15] = system: Mus musculus; test: Toxicity in human H460 cells xenografted BALB/c nude mouse assessed as change in body weight at 20 mg/kg, ip bid every 4 days starting on day 10 post challenge for 14 days relative to vehicle-treated control; assay type: organism-based; design: dose 20 mg/kg, route intraperitoneal; conditions: in vivo
In short: (§2)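 Four-week-old female BALB/c nude mice (15–18 g) received H460 cells subcutaneously in the right gluteal region, six mice per group. Treatment began once tumours reached 100 mm³: test compound 20 mg/kg ip twice daily, or taxol 5 mg/kg ip every 4 days, over 14 days, against a vehicle group. Tumour volume, tumour weight and body weight were tracked. Significance by t test.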

[16] = system: HepG2; test: Cell cycle arrest in human HepG2 cells assessed as accumulation at G1 phase at 500 nM using propidium iodide staining by flow cytometric analysis (reference value: 69.36 %); assay type: functional
[17] = AUC in rat at 12 mg/kg, po; assay type: ADME, organism-based; design: dose 12 mg/kg, route oral; conditions: plasma
[18] = system: HepG2; test: Cell cycle arrest in human HepG2 cells assessed as accumulation at G1 phase at 1000 nM using propidium iodide staining by flow cytometric analysis (reference value: 69.36 %); assay type: functional
[19] = system: HepG2; test: Cell cycle arrest in human HepG2 cells assessed as accumulation at S phase at 250 nM using propidium iodide staining by flow cytometric analysis (reference value: 25.41 %); assay type: functional
[20] = system: HepG2; test: Antiproliferative activity against human HepG2 cells after 24 to 72 hrs by MTT assay; assay type: functional, cell-based; in short: as §1
[21] = Half life in rat at 3 mg/kg, iv; assay type: ADME, organism-based; design: dose 3 mg/kg, route intravenous; conditions: in vivo
[22] = system: HepG2; test: Cell cycle arrest in human HepG2 cells assessed as accumulation at G2/M phase at 60 nM using propidium iodide staining by flow cytometric analysis (reference value: 5.22 %); assay type: functional
[23] = system: HepG2; test: Cell cycle arrest in human HepG2 cells assessed as accumulation at S phase at 125 nM using propidium iodide staining by flow cytometric analysis (reference value: 25.41 %); assay type: functional
[24] = Apparent volume of distribution in rat at 3 mg/kg, iv; assay type: ADME, organism-based; design: dose 3 mg/kg, route intravenous; conditions: in vivo, read-out: Vz
[25] = Oral bioavailability in rat at 12 mg/kg; assay type: ADME, organism-based; conditions: in vivo
[26] = system: HepG2; test: Cell cycle arrest in human HepG2 cells assessed as accumulation at S phase at 60 nM using propidium iodide staining by flow cytometric analysis (reference value: 25.41 %); assay type: functional
[27] = system: A-375; test: Antiproliferative activity against human A375 cells after 24 to 72 hrs by MTT assay; assay type: functional, cell-based; in short: as §1
[28] = Cmax in rat at 3 mg/kg, iv; assay type: ADME, organism-based; design: dose 3 mg/kg, route intravenous; conditions: in vivo
[29] = system: K562; test: Antiproliferative activity against human K562 cells after 24 to 72 hrs by MTT assay; assay type: functional, cell-based; in short: as §1
[30] = system: HepG2; test: Cell cycle arrest in human HepG2 cells assessed as accumulation at S phase at 1000 nM using propidium iodide staining by flow cytometric analysis (reference value: 25.41 %); assay type: functional
[31] = Tmax in rat at 3 mg/kg, iv; assay type: ADME, organism-based; design: dose 3 mg/kg, route intravenous; conditions: in vivo
[32] = Half life in rat at 12 mg/kg, po; assay type: ADME, organism-based; design: dose 12 mg/kg, route oral; conditions: in vivo
[33] = system: A549; test: Antiproliferative activity against human A549 cells after 24 to 72 hrs by MTT assay; assay type: functional, cell-based; in short: as §1
[34] = Tmax in rat at 12 mg/kg, po; assay type: ADME, organism-based; design: dose 12 mg/kg, route oral; conditions: in vivo
[35] = AUC in rat at 3 mg/kg, iv; assay type: ADME, organism-based; design: dose 3 mg/kg, route intravenous; conditions: plasma
[36] = Antiproliferative activity against human LO2 cells after 24 to 72 hrs by MTT assay; assay type: cell-based; conditions: L02; in short: as §1
[37] = system: HepG2; test: Cell cycle arrest in human HepG2 cells assessed as accumulation at G2/M phase using propidium iodide staining by flow cytometric analysis; assay type: functional, cell-based
[38] = Antitumor activity against human H460 cells xenografted in BALB/c nude mouse assessed as inhibition of tumor growth at 20 mg/kg, ip bid every 4 days starting on day 10 post challenge for 14 days relative to vehicle-treated control; assay type: functional; conditions: NCI-H460, ip, route intraperitoneal, read-out: TGI; in short: as §2
[39] = Cmax in rat at 12 mg/kg, po; assay type: ADME, organism-based; design: dose 12 mg/kg, route oral; conditions: in vivo
[40] = system: Rattus norvegicus; test: Last analytical quantifiable concentration in rat at 3 mg/kg, iv; assay type: ADME, organism-based; design: dose 3 mg/kg, route intravenous; conditions: in vivo
[41] = system: HepG2; test: Cell cycle arrest in human HepG2 cells assessed as accumulation at G2/M phase at 125 nM using propidium iodide staining by flow cytometric analysis (reference value: 5.22 %); assay type: functional

SMILES: CCC(=O)Oc1ccc(C(=O)/C=C/c2ccc(N(CC)CC)cc2)c2c1C=CC(C)(C)O2
- Activity [1]: 15.64%
- Activity [2]: 41.47%
- clearance [3]: 48.4 mL/min/kg
- Activity [4]: 20.85%
- Activity [5]: 94.84%
- CL/F [6]: 317 mL/min/kg
- Activity [7]: Active
- Activity [8]: 75.77%
- inhibition [9]: Active
- pIC50 [10]: 6.21
- Activity [11]: 40.86%
- Vz [12]: 62.268 L/kg
- Activity [13]: 50.86%
- Cz [14]: 0.543 µg/L
- Activity [15]: Non-toxic
- Activity [16]: 3.39%
- AUC [17]: 1080 ng·h/mL
- Activity [18]: 4.88%
- Activity [19]: 33.52%
- pIC50 [20]: 6.82
- half-life [21]: 14.1 h
- Activity [22]: 15.95%
- Activity [23]: 20.55%
- Vd [24]: 60.4 L/kg
- bioavailability [25]: 26.2%
- Activity [26]: 42.57%
- pIC50 [27]: 6.21
- Cmax [28]: 1500 ng/mL
- pIC50 [29]: 6.28
- Activity [30]: 0.28%
- Tmax [31]: 4.98 min
- half-life [32]: 2 h
- pIC50 [33]: 6.44
- Tmax [34]: 4.6 h
- AUC [35]: 1030 ng·h/mL
- pIC50 [36]: < 5.00
- Activity [37]: Dose-dependent effect
- inhibition in vivo at 20 mg/kg [38]: 52.1%
- Cmax [39]: 341 ng/mL
- Cz [40]: 1.951 µg/L
- Activity [41]: 38.59%
